Holding throughout (format): cell-based
The test system of assay [1] is MDA-MB-231 cells. As to the kind of experiment: MTS cytotoxicity assay, MDA-MB-231. Particulars: Homo sapiens, MDA-MB-231, 72 h, read-out: IC50 (μM) MBA-MD-231. The essentials:
(§1)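 MTS viability assay in A549, MDA-MB-231 and RPMI-8226 human cancer cells. All compounds were first screened at 10 and 50 μM. Compounds that crossed a set viability threshold in this screen went on to IC50 determination.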

For assay [2], the system named is RPMI-8226 cells. As to the kind of experiment: MTS cytotoxicity assay, RPMI-8226. Particulars: Homo sapiens, RPMI-8226, 72 h, read-out: IC50 (μM) RPMI-8226. The essentials: as §1
Assay [3] concerns A549 cells. As to the kind of experiment: MTS cytotoxicity assay, A549. Particulars: Homo sapiens, A549, 72 h, read-out: IC50 (μM) A549. In short, it runs like this:
as §1

Assay [4] concerns GES-1 cells. As to the kind of experiment: MTS cytotoxicity assay, normal GES-1 cells. Particulars: Homo sapiens, GES1, 72 h, read-out: IC50 (μM) GES-1.

The structures appear in SMILES notation.

On to `CC12CCC(c3c(-c4ccccc4F)nc(N)nc31)C2(C)C` (stereo not drawn) [Compound 3a, 4-(2-Fluorophenyl)-8,9,9-trimethyl-5,6,7,8-tetrahydro-5,8-methanoquinazolin-2-amine], for which the IC50 in assay [1] was 32.85 ± 0.31 µM; in assay [2], above 50 µM; in assay [3], above 50 µM; in assay [4] it was above 50 µM.
With `CC12CCC(c3c(-c4cccc(F)c4)nc(N)nc31)C2(C)C` (stereo not drawn) [Compound 3b, 4-(3-Fluorophenyl)-8,9,9-trimethyl-5,6,7,8-tetrahydro-5,8-methanoquinazolin-2-amine], the IC50 is 28.56 ± 0.26 µM in assay [1], above 50 µM in assay [2], 24.35 ± 0.01 µM in assay [3] and above 50 µM in assay [4].
With `CC12CCC(c3c(-c4ccc(F)cc4)nc(N)nc31)C2(C)C` (stereo not drawn) [Compound 3c, 4-(4-Fluorophenyl)-8,9,9-trimethyl-5,6,7,8-tetrahydro-5,8-methanoquinazolin-2-amine], the half-inhibitory concentration (IC50) is 12.59 ± 0.04 µM in assay [1], 9.3 ± 0.34 µM in assay [2], 12.63 ± 0.02 µM in assay [3] and above 50 µM in assay [4].
As to `CC12CCC(c3c(-c4ccccc4Cl)nc(N)nc31)C2(C)C` (stereo not drawn) [Compound 3d, 4-(2-Chlorophenyl)-8,9,9-trimethyl-5,6,7,8-tetrahydro-5,8-methanoquinazolin-2-amine], the IC50 in assay [1] was 25.5 ± 0.39 µM; in assay [2], 11.4 ± 0.18 µM; in assay [3] it was 16.9 ± 0.5 µM; in assay [4] it was above 50 µM.
Consider `CC12CCC(c3c(-c4cccc(Cl)c4)nc(N)nc31)C2(C)C` (stereo not drawn) [Compound 3e, 4-(3-Chlorophenyl)-8,9,9-trimethyl-5,6,7,8-tetrahydro-5,8-methanoquinazolin-2-amine], for which the IC50 is 23.3 ± 0.44 µM in assay [1], 10.4 ± 0.35 µM in assay [2], 10.63 ± 0.09 µM in assay [3] and above 50 µM in assay [4].
As to `CC12CCC(c3c(-c4ccccc4Br)nc(N)nc31)C2(C)C` (stereo not drawn) [Compound 3g, 4-(2-Bromophenyl)-8,9,9-trimethyl-5,6,7,8-tetrahydro-5,8-methanoquinazolin-2-amine], the IC50 in assay [1] is 18.3 ± 0.26 µM; in assay [2], above 50 µM; in assay [3], 23.32 ± 0.03 µM; in assay [4] it was above 50 µM.
As to `CC12CCC(c3c(-c4cccc(Br)c4)nc(N)nc31)C2(C)C` (stereo not drawn) [Compound 3h, 4-(3-Bromophenyl)-8,9,9-trimethyl-5,6,7,8-tetrahydro-5,8-methanoquinazolin-2-amine], the IC50 in assay [1], in assay [2], in assay [3] and in assay [4] was above 50 µM each time.
Regarding `CC12CCC(c3c(-c4ccc(Br)cc4)nc(N)nc31)C2(C)C` (stereo not drawn) [Compound 3i, 4-(4-Bromophenyl)-8,9,9-trimethyl-5,6,7,8-tetrahydro-5,8-methanoquinazolin-2-amine], the IC50 in assay [1] is 8.66 ± 0.17 µM; in assay [2] it was 18.94 ± 0.08 µM; in assay [3], 16.45 ± 0.04 µM; in assay [4], above 50 µM.
`Cc1ccccc1-c1nc(N)nc2c1C1CCC2(C)C1(C)C` (stereo not drawn) [Compound 3j, 8,9,9-Trimethyl-4-(o-tolyl)-5,6,7,8-tetrahydro-5,8-methanoquinazolin-2-amine]: the IC50 is 26.2 ± 0.4 µM in assay [1], above 50 µM in assay [2], 22.54 ± 0.15 µM in assay [3] and above 50 µM in assay [4].
Take `Cc1cccc(-c2nc(N)nc3c2C2CCC3(C)C2(C)C)c1` (stereo not drawn) [Compound 3k, 8,9,9-Trimethyl-4-(m-tolyl)-5,6,7,8-tetrahydro-5,8-methanoquinazolin-2-amine]: the IC50 was 20 ± 0.09 µM in assay [1], above 50 µM in assay [2], 18 ± 0.18 µM in assay [3] and above 50 µM in assay [4].
For `Cc1ccc(-c2nc(N)nc3c2C2CCC3(C)C2(C)C)cc1` (stereo not drawn) [Compound 3l, 8,9,9-Trimethyl-4-(p-tolyl)-5,6,7,8-tetrahydro-5,8-methanoquinazolin-2-amine], the IC50 is 15.68 ± 0.14 µM in assay [1], 13.86 ± 0.09 µM in assay [2], 15.32 ± 0.09 µM in assay [3] and above 50 µM in assay [4].
As for `COc1ccccc1-c1nc(N)nc2c1C1CCC2(C)C1(C)C` (stereo not drawn) [Compound 3m, 4-(2-Methoxyphenyl)-8,9,9-trimethyl-5,6,7,8-tetrahydro-5,8-methanoquinazolin-2-amine], the IC50 in assay [1], in assay [2], in assay [3] and in assay [4] was above 50 µM throughout.
Turning to `COc1cccc(-c2nc(N)nc3c2C2CCC3(C)C2(C)C)c1` (stereo not drawn) [Compound 3n, 4-(3-Methoxyphenyl)-8,9,9-trimethyl-5,6,7,8-tetrahydro-5,8-methanoquinazolin-2-amine], the IC50 in assay [1], in assay [2], in assay [3] and in assay [4] was above 50 µM throughout.
As for `COc1ccc(-c2nc(N)nc3c2C2CCC3(C)C2(C)C)cc1` (stereo not drawn) [Compound 3o, 4-(4-Methoxyphenyl)-8,9,9-trimethyl-5,6,7,8-tetrahydro-5,8-methanoquinazolin-2-amine], the IC50 in assay [1], in assay [2], in assay [3] and in assay [4] was above 50 µM throughout.
On to `CC12CCC(c3c(-c4ccccc4O)nc(N)nc31)C2(C)C` (stereo not drawn) [Compound 3p, 2-(2-Amino-8,9,9-trimethyl-5,6,7,8-tetrahydro-5,8-methanoquinazolin-4-yl)phenol], for which the IC50 in assay [1] is 16.3 ± 0.26 µM; in assay [2] it was above 50 µM; in assay [3], 14 ± 0.16 µM; in assay [4], above 50 µM.
Consider `CC12CCC(c3c(-c4cccc(O)c4)nc(N)nc31)C2(C)C` (stereo not drawn) [Compound 3q, 3-(2-Amino-8,9,9-trimethyl-5,6,7,8-tetrahydro-5,8-methanoquinazolin-4-yl)phenol], for which the IC50 in assay [1], in assay [2], in assay [3] and in assay [4] was above 50 µM in each case.
Regarding `CC12CCC(c3c(-c4ccc(O)cc4)nc(N)nc31)C2(C)C` (stereo not drawn) [Compound 3r, 4-(2-Amino-8,9,9-trimethyl-5,6,7,8-tetrahydro-5,8-methanoquinazolin-4-yl)phenol], the IC50 in assay [1], in assay [2], in assay [3] and in assay [4] was above 50 µM each time.
Regarding `CC12CCC(c3c(-c4ccccn4)nc(N)nc31)C2(C)C` (stereo not drawn) [Compound 3s, 8,9,9-Trimethyl-4-(pyridin-2-yl)-5,6,7,8-tetrahydro-5,8-methanoquinazolin-2-amine], the IC50 in assay [1], in assay [2], in assay [3] and in assay [4] was above 50 µM in each case.
Take `CC12CCC(c3c(-c4cccnc4)nc(N)nc31)C2(C)C` (stereo not drawn) [Compound 3t, 8,9,9-Trimethyl-4-(pyridin-3-yl)-5,6,7,8-tetrahydro-5,8-methanoquinazolin-2-amine]: the IC50 in assay [1], in assay [2], in assay [3] and in assay [4] was above 50 µM throughout.
With `CC12CCC(c3c(-c4ccncc4)nc(N)nc31)C2(C)C` (stereo not drawn) [Compound 3u, 8,9,9-Trimethyl-4-(pyridin-4-yl)-5,6,7,8-tetrahydro-5,8-methanoquinazolin-2-amine], the IC50 in assay [1], in assay [2], in assay [3] and in assay [4] was above 50 µM each time.
In the case of `CN(C)c1ccc(-c2nc(N)nc3c2C2CCC3(C)C2(C)C)cc1` (stereo not drawn) [Compound 3v, 4-(4-(Dimethylamino)phenyl)-8,9,9-trimethyl-5,6,7,8-tetrahydro-5,8-methanoquinazolin-2-amine], the IC50 in assay [1], in assay [2], in assay [3] and in assay [4] was above 50 µM each time.
With `CC12CCC(c3c(-c4ccc([N+](=O)[O-])cc4)nc(N)nc31)C2(C)C` (stereo not drawn) [Compound 3w, 8,9,9-Trimethyl-4-(4-nitrophenyl)-5,6,7,8-tetrahydro-5,8-methanoquinazolin-2-amine], the IC50 was 6.21 ± 0.14 µM in assay [1], 9.58 ± 0.11 µM in assay [2], 10.84 ± 0.09 µM in assay [3] and above 50 µM in assay [4].
Turning to `CC12CCC(c3c(-c4ccccc4)nc(N)nc31)C2(C)C` (stereo not drawn) [Compound 3x, 8,9,9-Trimethyl-4-phenyl-5,6,7,8-tetrahydro-5,8-methanoquinazolin-2-amine], the IC50 in assay [1] is 29.88 ± 0.16 µM; in assay [2], above 50 µM; in assay [3], above 50 µM; in assay [4] it was above 50 µM.
For `COc1cc([C@@H]2c3cc4c(cc3[C@@H](O[C@@H]3O[C@@H]5CO[C@@H](C)O[C@H]5[C@H](O)[C@H]3O)[C@H]3COC(=O)[C@H]23)OCO4)cc(OC)c1O` [Etoposide, reference compound], the IC50 came to 3.97 ± 0.45 µM in assay [1], 1.92 ± 0.17 µM in assay [2], 10.9 ± 0.79 µM in assay [3] and 8.89 ± 0.7 µM in assay [4].
